Data from PMC6447450 (Structure (London, England : 1993), 2019).
“Also recorded” adds a separate entry of the source.

Experiments:
[1] = tested on: Bfl-1, Mcl-1, Bcl-xL, Bcl-w, and Bcl-2; test: Yeast-surface display FACS binding to five Bcl-2 family paralogs; parameters: species or system human; settings: for selectivity of Mcl-1 binders among Bcl-2 family paralogs (in words): Mcl-1 versus Bfl-1, Bcl-xL
How it was run: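 Myc-tagged human Mcl-1 (172-327), Bfl-1 (1-151), Bcl-2 (1-217), Bcl-w (1-164) and Bcl-xL (1-209) tested at 1000, 100, 10 and 1 nM on peptide-displaying yeast induced in galactose medium for 20-24 hr at 30 °C. Display detected with anti-HA and bound target with anti-c-myc (15 min, 4 °C), then APC anti-mouse and PE anti-rabbit (15 min, 4 °C, dark). Read-out: FACS median binding signal of expression-positive cells.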

[2] = target: Mcl-1 (Homo sapiens, UniProt Q07820); test: Yeast-surface display FACS binding to Mcl-1
Chain of Mcl-1 (Q07820 172-327): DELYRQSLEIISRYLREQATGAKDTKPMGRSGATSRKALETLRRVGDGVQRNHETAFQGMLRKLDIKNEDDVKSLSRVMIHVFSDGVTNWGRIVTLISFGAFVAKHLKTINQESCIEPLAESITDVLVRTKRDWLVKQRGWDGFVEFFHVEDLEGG

[3] = target: T1, Bfl-1 (Homo sapiens, UniProt Q16548); test: Yeast-surface display FACS binding to Bfl-1
T1 sequence (Q16548 1-151): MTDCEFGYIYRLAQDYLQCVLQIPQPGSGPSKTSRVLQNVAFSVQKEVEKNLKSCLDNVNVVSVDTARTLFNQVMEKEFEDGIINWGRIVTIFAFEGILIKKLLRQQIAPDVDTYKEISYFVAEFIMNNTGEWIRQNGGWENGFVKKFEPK

-QWVREIAAGLRRAADDVNAQVER [FS2, reference compound]
selectivity for Bfl-1 ([1]; Bfl-1 versus Mcl-1, Bcl-xL, yeast-surface display): > 100 fold

APKEKEVARTLIKIGEEINEALK- [dM5]
selectivity of Mcl-1 binders among Bcl-2 family paralogs (in words) ([1]; yeast-surface display): selective

APYLEQVARTLLHIGMEINEALR- [dM6]
binding to Bcl-2 family members (in words) ([1]; yeast-surface display FACS, Bfl-1, Mcl-1, Bcl-xL): not binding to any of the Bcl-2 family members we tested
binding to target Mcl-1 (in words) [2]: did not bind to their targets with high affinity

APKEKEVAETLRKIGEEINEALK- [dM1]
selectivity of Mcl-1 binders among Bcl-2 family paralogs (in words) ([1]; yeast-surface display): selective

-SYIDKIADLIDKVVEEINSKLE- [dF6]
binding to target Bfl-1 (in words) [3]: did not bind to their targets with high affinity; also recorded: did not bind tightly to Bfl-1
